From ChEMBL document CHEMBL1133105, “Antimalarial, antitrypanosomal, and antileishmanial activities and cytotoxicity of bis(9-amino-6-chloro-2-methoxyacridines): influence of the linker” (J Med Chem, 2000) come the findings set out here.

The term IC50 denotes the midpoint of a concentration-inhibition curve. Low values mean inhibition by little substance, high ones a need for much substance. In general, CC50 refers to the concentration at which the toxic effect on the cells reaches its halfway point. The low end stands for greater toxicity to the cells, the high end for lower toxicity to the cells.

Assay [1] deals with Plasmodium falciparum. Description: Parasite growth inhibition against Plasmodium falciparum FCM29. The format is functional, organism-based. Put shortly:
(§1)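 Asynchronous cultures of each strain on human erythrocytes (0.5% parasitemia, 1% final hematocrit) were exposed to serially diluted drug for 24 h at 37 °C. Then 0.5 µCi [3H]hypoxanthine per well was added for 24 h. Incorporation was compared with a drug-free control on the same plate. IC50 was taken from the concentration-response curve as the mean of several independent experiments. DMSO was at most 0.1%.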

The test system of assay [2] is Plasmodium falciparum. Description: Growth inhibition of chloroquine-sensitive Plasmodium falciparum 3D7.
Assay [3] relates to MRC5. In words: Cytotoxicity on MRC-5 cells at 25 uM. The format is functional. Particulars: Homo sapiens. Put shortly:
(§2)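 MRC-5 human diploid embryonic lung cells seeded at 5 000/well, washed after 24 h, then given 2-fold drug dilutions (25, 12.5, 6.25, 3.13 µM) in RPMI + 5% FCS, final DMSO below 0.5%. Incubated 7 days at 37 °C, 5% CO2. MTT colorimetric read-out, scored as % reduction of absorbance at 540 nm versus untreated controls.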

The test system of assay [4] is MRC5. In words: Cytotoxicity on MRC-5 cells at 12.5 uM. Conditions: Homo sapiens. Format: functional. Put shortly: as §2
Assay [5] concerns Plasmodium falciparum. Description: Growth inhibition against chloroquine-resistant Plasmodium falciparum K1. The format is functional, organism-based. Put shortly:
as §1

Assay [6] concerns Leishmania infantum. Description: Percentage of activity against Leishmania infantum at 12.5 uM Concentration; Toxic upon mouse primary peritoneal macrophages. The format is functional, organism-based. Put shortly: (§3)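 Starch-stimulated mouse peritoneal macrophages, 30 000/well, infected after 24 h with spleen-derived L. infantum amastigotes (10:1) together with 2-fold drug dilutions (12.5–1.56 µM). Incubated 7 days at 37 °C, 5% CO2. Wright-stained slides scored microscopically as % reduction of total parasite load or of infected macrophages. Uninfected treated cultures judged microscopically for macrophage toxicity.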

Assay [7] deals with Trypanosoma cruzi. In words: Percentage of activity against Trypanosoma cruzi at 3.13 uM. Format: functional. Put shortly:
(§4)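 Mouse peritoneal macrophages, 30 000/well, infected after 24 h with about 100 000 T. cruzi trypomastigotes per well plus 2-fold drug dilutions (12.5–1.56 µM). Incubated 4 days at 37 °C, 5% CO2. Methanol-fixed, Giemsa-stained and scored microscopically as % reduction of total parasite load (free trypomastigotes plus intracellular amastigotes) versus untreated controls.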

The test system of assay [8] is Plasmodium falciparum. In words: Parasite growth inhibition against Plasmodium falciparum GP1. The format is functional, organism-based. Put shortly:
as §1

Assay [9] deals with Plasmodium falciparum. Description: Parasite growth inhibition against Plasmodium falciparum W2. The format is functional, organism-based. Put shortly:
as §1

Assay [10] relates to Trypanosoma brucei. In words: Percentage of activity against Trypanosoma brucei at 1.56 uM. Format: functional. Put shortly:
(§5)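 Bloodstream-form T. brucei in HMI-9 medium, 10 000 parasites/well, exposed to 12.5, 6.25, 3.13 and 1.56 µM drug for 4 days. Read-out is % inhibition of parasite multiplication. Macrophage toxicity judged on mouse primary peritoneal macrophages.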

Assay [11] relates to Trypanosoma cruzi. In words: In Vitro evaluation for the percentage of activity towards Trypanosoma cruzi at 6.25 uM Concentration; Toxic upon mouse primary peritoneal macrophages. Format: functional, organism-based. Put shortly: as §4
Assay [12] has as its system MRC5. In words: Cytotoxicity on MRC-5 cells at 3.13 uM. The format is functional. Conditions: Homo sapiens. Put shortly:
as §2

In assay [13] the test system is Trypanosoma cruzi. In words: Percentage of activity against Trypanosoma cruzi at 1.56 uM. The format is functional. Put shortly: as §4
Assay [14] has as its system Trypanosoma cruzi. In words: Percentage of activity against Trypanosoma cruzi at 12.5 uM; Toxic upon mouse primary peritoneal macrophages. The format is functional, organism-based. Put shortly: as §4
Assay [15] relates to Plasmodium falciparum. Description: Parasite growth inhibition against Plasmodium falciparum F32A. The format is functional, organism-based. Put shortly:
as §1

The subject of assay [16] is Trypanosoma brucei. Description: Percentage of activity against Trypanosoma brucei at 3.13 uM. The format is functional. Put shortly:
as §5

The subject of assay [17] is Plasmodium falciparum. In words: Parasite growth inhibition against Plasmodium falciparum FCR3. Format: functional, organism-based. Put shortly: as §1
Assay [18] deals with MRC5. In words: Cytotoxicity on MRC-5 cells at 6.25 uM. Format: functional. Particulars: Homo sapiens. Put shortly: as §2
The test system of assay [19] is Plasmodium falciparum. In words: In vitro sensitivity for Plasmodium falciparum FcB1R. The format is functional, organism-based. Put shortly:
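Asynchronous P. falciparum cultures in human erythrocytes (0.5% parasitemia, 1% haematocrit) exposed to serially diluted drug for 24 h at 37 °C. [3H]hypoxanthine (0.5 µCi/well) then added for a further 24 h. Uptake compared with drug-free controls on the same plate. IC50 taken from the concentration–response curve, averaged over independent experiments. DMSO ≤0.1%.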

The test system of assay [20] is Leishmania infantum. In words: Percentage of activity against Leishmania infantum at 6.25 uM; Toxic upon mouse primary peritoneal macrophages. Format: functional, organism-based. Put shortly: as §3
The subject of assay [21] is Leishmania infantum. In words: Percentage of activity against Leishmania infantum at 3.13 uM. The format is functional. Put shortly: as §3
The subject of assay [22] is Trypanosoma brucei. Description: Percentage of activity against Trypanosoma brucei at 6.25 uM. The format is functional. Put shortly:
as §5

Assay [23] deals with Leishmania infantum. Description: Percentage of activity against Leishmania infantum at 1.56 uM. The format is functional. Put shortly:
as §3

Assay [24] concerns Trypanosoma brucei. Description: In Vitro inhibition concentration against Trypomastigote form of Trypanosoma brucei. Format: functional, organism-based. Put shortly:
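Bloodstream-form trypomastigotes were grown in HMI-9 medium. 10 000 parasites per well were incubated with drug at 12.5, 6.25, 3.13 and 1.56 µM for 4 days, and parasite multiplication was assessed.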

Assay [25] relates to MRC5. In words: In Vitro cytotoxicity on MRC-5 cells. Conditions: Homo sapiens. Format: functional. Put shortly: as §2
The test system of assay [26] is Leishmania infantum. In words: In Vitro evaluation for the percentage of activity towards Leishmania infantum at 1.56 uM Concentration; Toxic upon mouse primary peritoneal macrophages. Format: functional, organism-based. Put shortly: as §3
In assay [27] the test system is Leishmania infantum. Description: In Vitro evaluation for the percentage of activity towards Leishmania infantum at 3.13 uM Concentration; Toxic upon mouse primary peritoneal macrophages. The format is functional, organism-based. Put shortly:
as §3

Assay [28] deals with Trypanosoma brucei. Description: In Vitro evaluation for the percentage of activity towards Trypanosoma brucei at 3.13 uM Concentration. The format is functional. Put shortly:
as §5

Assay [29] concerns Trypanosoma cruzi. In words: In Vitro evaluation for the percentage of activity towards Trypanosoma cruzi at 3.13 uM Concentration; Toxic upon mouse primary peritoneal macrophages. The format is functional, organism-based. Put shortly:
as §4

The test system of assay [30] is Trypanosoma brucei. Description: In Vitro evaluation for the percentage of activity towards Trypanosoma brucei at 12.5 uM Concentration; Toxic upon mouse primary peritoneal macrophages. Format: functional, organism-based. Put shortly:
as §5

The test system of assay [31] is Plasmodium falciparum. In words: Inhibition of Plasmodium falciparum 3D7.
Assay [32] has as its system Plasmodium falciparum. In words: Inhibition of Plasmodium falciparum F32A.
Assay [33] relates to Plasmodium falciparum. In words: Inhibition of Plasmodium falciparum FCR3.
Assay [34] has as its system Plasmodium falciparum. Description: Inhibition of Plasmodium falciparum W2.

Molecules are shown by their SMILES.

On to `COc1ccc2nc3cc(Cl)ccc3c(NCCCN(CCCNc3c4ccc(Cl)cc4nc4ccc(OC)cc34)C(=O)C(CC(C)C)NC(=O)OC(C)(C)C)c2c1` (stereo not drawn), for which the IC50 in the assay on Plasmodium falciparum [1] stood at 13 nM; with Plasmodium falciparum [2], 48 nM; in the assay on Plasmodium falciparum [5] it was 14 nM; in the assay on Plasmodium falciparum [8], 63 nM; with Plasmodium falciparum [9] it was 15 nM; in the assay with Plasmodium falciparum [15] it was 52 nM. The IC50 with Plasmodium falciparum [17] worked out at 17 nM; with Plasmodium falciparum [19] it was 27 nM. Moreover, the cytotoxicity at 25 µM in the assay with MRC5 [3] worked out at 55%. The compound also showed a cytotoxicity at 12.5 µM with MRC5 [4] of 49%. The Cytotoxicity result in the assay on Leishmania infantum [6], in the assay with Trypanosoma cruzi [11], with Trypanosoma cruzi [14] and in the assay with Leishmania infantum [20] was “Toxic” each time. Moreover, in the assay on Trypanosoma cruzi [7], the “Reduction of T. cruzi parasite load” value was 80%. The “Percent inhibition of parasite multiplication” value (shortened to “Percent inhibition”) with Trypanosoma brucei [10] is 100%. In the assay with MRC5 [12], this compound displayed a cytotoxicity at 3.13 µM of 42%. Further, in the assay with Trypanosoma cruzi [13], the Parasite load reduction is 40%. The Parasite growth inhibition in the assay with Trypanosoma brucei [16] worked out at 100%. In the assay on MRC5 [18], this compound came in with a cytotoxicity at 6.25 µM of 47%. Also, in the assay with Leishmania infantum [21], the “Percent antileishmanial activity (reduction of parasite load)” value is 95%. In addition, the “Inhibition of parasite multiplication” value in the assay with Trypanosoma brucei [22] stood at 100%. For the same compound, the “Antileishmanial activity (% reduction of parasite load)” value in the assay on Leishmania infantum [23] came out at 90%.

In the assay on Trypanosoma brucei [24], `Nc1nc(N)nc(Nc2ccc([As]3SCC(CO)S3)cc2)n1` (stereo not drawn) [MELARSOPROL] returned an IC50 of 200 nM. Besides, the CC50 with MRC5 [25] amounted to 12500 nM.

With `COc1ccc2nc3cc(Cl)ccc3c(NCCCN(CCCNc3c4ccc(Cl)cc4nc4ccc(OC)cc34)C(=O)CCN(C)C)c2c1`, the cytotoxicity at 25 µM with MRC5 [3] was found to be 54%. This compound also showed a cytotoxicity at 12.5 µM with MRC5 [4] of 40%. For the same compound, the Cytotoxicity entry is “Toxic” in the assay with Leishmania infantum [6]; “Toxic” in the assay on Leishmania infantum [26]; “Toxic” in the assay with Leishmania infantum [27]; “Toxic” in the assay on Trypanosoma cruzi [11]; “Toxic” in the assay with Trypanosoma cruzi [14]; 100% in the assay on Trypanosoma brucei [28]. Besides, the Cytotoxicity result in the assay on Trypanosoma cruzi [29] and in the assay on Leishmania infantum [20] was “Toxic” in each case. Moreover, the “Percent inhibition” value in the assay with Trypanosoma brucei [10] stood at 100%. In the assay on MRC5 [12], this compound had a cytotoxicity at 3.13 µM of 30%. Moreover, in the assay with Trypanosoma cruzi [13], the Parasite load reduction came to 40%. The compound also came in with a cytotoxicity at 6.25 µM in the assay on MRC5 [18] of 39%. Moreover, the IC50 in the assay on Plasmodium falciparum [19] was 39 nM. The “Inhibition of parasite multiplication” value with Trypanosoma brucei [22] worked out at 100%.

As for `COc1ccc2nc3cc(Cl)ccc3c(NCCCN(CCCNc3c4ccc(Cl)cc4nc4ccc(OC)cc34)C(=O)CCN3CCCC3)c2c1`, the cytotoxicity at 25 µM in the assay with MRC5 [3] is 76%. For the same compound, the cytotoxicity at 12.5 µM in the assay on MRC5 [4] turned out to be 65%. The Cytotoxicity entry in the assay on Leishmania infantum [6], in the assay on Leishmania infantum [26], in the assay with Leishmania infantum [27], with Trypanosoma cruzi [11], in the assay on Trypanosoma cruzi [14] and with Trypanosoma cruzi [29] was “Toxic” in each case. For the same compound, the Cytotoxicity entry in the assay on Trypanosoma brucei [30] and in the assay with Leishmania infantum [20] was “Toxic” each time. In the assay on Trypanosoma brucei [10], the “Percent inhibition” value is given as 100%. The compound also yielded a cytotoxicity at 3.13 µM in the assay on MRC5 [12] of 37%. In the assay with Trypanosoma cruzi [13], this compound had a Parasite load reduction of 0%. In the assay with Trypanosoma brucei [16], this compound showed a Parasite growth inhibition of 100%. The cytotoxicity at 6.25 µM in the assay on MRC5 [18] turned out to be 39%. This compound displayed an IC50 with Plasmodium falciparum [19] of 91 nM. Moreover, in the assay on Trypanosoma brucei [22], the “Inhibition of parasite multiplication” value worked out at 100%.

For `OC(c1cc(C(F)(F)F)nc2c(C(F)(F)F)cccc12)C1CCCCN1` (stereo not drawn) [MEFLOQUINE], the IC50 in the assay on Plasmodium falciparum [31] was 40 nM; in the assay on Plasmodium falciparum [32] it was 62 nM; in the assay with Plasmodium falciparum [33] it was 36 nM; in the assay on Plasmodium falciparum [34], 30 nM; in the assay on Plasmodium falciparum [19], 6.9 nM.
